We go through 23 compounds from ChEMBL document CHEMBL1153346, “Structure-activity study of pentamidine analogues as antiprotozoal agents” (J Med Chem, 2009).

The subject of one data set is L6. The experiment in a line: Cytotoxicity against rat L6 cells after 70 hrs by alamar blue assay. Format: cell-based. To be noted: L6, 70 h. A digest of the protocol:
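L6 rat myoblasts, 4000 per well, in RPMI 1640 with 2 mM L-glutamine, HEPES, NaHCO₃ and 10% FBS. Exposed to serial dilutions (DMSO ≤1%) for 70 h at 37 °C in humidified 5% CO₂. Resazurin then added for 2-3 h; fluorescence read at ex 536/em 588 nm. IC50 from sigmoidal curves; two independent runs in duplicate.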
A general note: Alamar Blue is a resazurin reagent that responds to reducing activity.

Data set [1] in a line: Selectivity index, ratio of IC50 for rat L6 cells to IC50 for Leishmania donovani MHOM/SD/62/1S-CL2D axenic amastigotes. Format: toxicity, cell-based. Conditions: read-out: Ratio IC50. The method, boiled down:
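Amastigotes: 6 × 10⁴ parasites/well with 2-fold dilutions, 72 h at 37 °C in 5% CO2. Growth read by tetrazolium CellTiter absorbance at 490 nm; IC50 from a four-parameter dose-response fit.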

Another data set deals with Plasmodium falciparum. Briefly: Antiprotozoal activity after 48 hrs against chloroquine-resistant Plasmodium falciparum K1 infected erythrocytes by [3H]hypoxanthine uptake. Format: functional, organism-based. The method, boiled down:
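Erythrocytic stages in infected human red cells (hematocrit 1.25%, parasitemia 0.3%) in supplemented RPMI 1640 with Albumax II. Serial dilutions incubated at 37 °C in 93% N2/4% CO2/3% O2. [3H]-hypoxanthine (0.5 µCi/well) added at 48 h, then 24 h more. Incorporation counted by scintillation. IC50 from sigmoidal curves; two independent runs in duplicate.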

Another data set deals with Leishmania donovani. The experiment in a line: Antiprotozoal activity against Leishmania donovani MHOM/SD/62/1S-CL2D axenic amastigotes after 72 hrs. It is filed as functional, organism-based. The method, boiled down:
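L. donovani axenic amastigotes, adapted from promastigotes and grown in amastigote medium at 37 °C. 6 × 10⁴ parasites per well with 2-fold compound dilutions (DMSO ≤1%), incubated 72 h at 37 °C in humidified 5% CO₂. Growth read by tetrazolium (CellTiter) absorbance at 490 nm. IC50 from a four-parameter dose-response fit. Average of duplicate determinations.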

Data set [2] in a line: Selectivity index, ratio of IC50 for rat L6 cells to IC50 for Trypanosoma brucei rhodesiense STIB900 trypomastigotes. Format: toxicity, cell-based. Conditions: read-out: Ratio IC50. A digest of the protocol:
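Ratio of L6 IC50 to STIB900 IC50. L6 cells: 4000/well in RPMI 1640 with 10% FBS, 70 h at 37 °C. Bloodstream forms: 2000/well in supplemented MEM with 15% horse serum, 70 h at 37 °C. Both read by Alamar blue fluorescence; IC50s from sigmoidal curves, two independent runs in duplicate.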

The test system of data set [3] is Trypanosoma brucei rhodesiense. The experiment in a line: Antiprotozoal activity against Trypanosoma brucei rhodesiense STIB900 trypomastigotes after 70 hrs by alamar blue assay. Format: functional, organism-based. A digest of the protocol: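 Bloodstream forms, 2000 per well, in MEM with Earle's salts plus 0.2 mM 2-mercaptoethanol, 1 mM pyruvate, 0.5 mM hypoxanthine and 15% heat-inactivated horse serum. Exposed to serial dilutions (DMSO ≤1%) for 70 h at 37 °C in 5% CO₂. Resazurin then added for a further 2-6 h. IC50 from sigmoidal curves; two independent runs in duplicate.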

Data set [4] can be described thus: Selectivity index, ratio of IC50 for rat L6 cells to IC50 for chloroquine-resistant Plasmodium falciparum K1. Format: toxicity, cell-based. To be noted: read-out: Ratio IC50. A digest of the protocol:
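Ratio of L6 IC50 to K1 IC50. L6 cells: Alamar blue assay after 70 h, 37 °C. K1: [3H]-hypoxanthine incorporation in infected red cells over 48 + 24 h at 37 °C under low O2. IC50s from sigmoidal curves, two independent runs in duplicate.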

For the compound `CC(C)NC(=N)c1cccc(OCCCOc2cccc(C(=N)NC(C)C)c2)c1`, the IC50 in the data set on L6 was > 183 µM; in the data set with Plasmodium falciparum it was 0.018 µM; in the data set with Leishmania donovani, 16.2 µM; in data set [3] it was 0.543 µM. The selectivity ratio was > 11 in data set [1], > 337 in data set [2] and > 10200 in data set [4].
For `CC(C)NC(=N)c1ccc(OCCCCCOc2ccc(C(=N)NC(C)C)cc2C(=O)O)c(C(=O)O)c1`, the IC50 is > 144 µM with L6, > 1.6 µM with Plasmodium falciparum, > 200 µM with Leishmania donovani and > 16 µM in data set [3].
For `CCOC(=O)c1cc(C(=N)N)ccc1OCCCCCOc1ccc(C(=N)N)cc1C(N)=O`, the IC50 in the data set with L6 is > 165 µM; in the data set on Plasmodium falciparum, 0.014 µM; in the data set with Leishmania donovani, 52.1 µM; in data set [3], 0.011 µM. Also, the results for the selectivity ratio in data set [1], in data set [2] and in data set [4] were > 3, > 15000 and > 11800, respectively.
As for `c1cc(OCCCCOc2cccc(C3=NCCN3)c2)cc(C2=NCCN2)c1`, the IC50 was > 185 µM with L6, 0.107 µM with Plasmodium falciparum, 39.5 µM in the data set with Leishmania donovani and 1.94 µM in data set [3]. Besides, the selectivity ratio in data set [1] is > 5; in data set [2], > 95; in data set [4], > 1730.
Consider `CC(C)NC(=N)c1ccc(OCCCCCOc2ccc(C(=N)NC(C)C)c(F)c2)cc1F`, for which the IC50 was found to be 131 µM in the data set with L6, 0.007 µM with Plasmodium falciparum, 15 µM in the data set on Leishmania donovani and 0.259 µM in data set [3]. In addition, the selectivity ratio in data set [1] was 9; in data set [2], 506; in data set [4] it was 18700.
With `CCOC(=O)c1cc(C2=NCCN2)ccc1OCCCCCOc1ccc(C2=NCCN2)cc1C(=O)OCC`, the IC50 with L6 is > 138 µM; in the data set with Plasmodium falciparum it was 0.027 µM; in the data set on Leishmania donovani, 13.6 µM; in data set [3], > 15.3 µM. In addition, the selectivity ratio in data set [1] was > 10; in data set [4] it was > 5110.
For the compound `CC(C)NC(=N)c1cccc(OCCCCCCOc2cccc(C(=N)NC(C)C)c2)c1`, the IC50 in the data set on L6 worked out at 107 µM; in the data set on Plasmodium falciparum, 0.006 µM; in the data set with Leishmania donovani it was 11.6 µM; in data set [3], 0.258 µM. Moreover, the selectivity ratio in data set [1] turned out to be 9; in data set [2], 415; in data set [4], 17800.
Regarding `CNC(=N)c1ccc(OCCCOc2ccc(C(=N)NC)cc2OC)c(OC)c1`, the IC50 in the data set with L6 amounted to 177 µM; in the data set with Plasmodium falciparum, 0.641 µM; in the data set on Leishmania donovani it was 25.3 µM; in data set [3] it was 0.057 µM. Also, the selectivity ratio in data set [1] was determined as 7; in data set [2], 3100; in data set [4], 276.
Turning to `C[C@@H]1CC[C@H]2[C@@H](C)C(=O)O[C@@H]3O[C@@]4(C)CC[C@@H]1[C@]32OO4` [ARTEMISININ], the selectivity ratio in data set [4] came out at 75000.
`N=C(N)c1ccc(OCCCCCOc2ccc(N)cc2)cc1`: the IC50 is 120 µM with L6, 2.24 µM with Plasmodium falciparum, > 100 µM in the data set on Leishmania donovani and 1.31 µM in data set [3]. The selectivity ratio in data set [1] was determined as 1; in data set [2], 91; in data set [4], 54.
`N=C(N)c1ccc(OCCCCCOc2ccc(C(=N)N)c(O)c2)cc1O`: the IC50 in the data set with L6 is > 195 µM; in the data set with Plasmodium falciparum it was 1.29 µM; in the data set with Leishmania donovani, > 100 µM; in data set [3], 7.96 µM. Also, the selectivity ratio in data set [2] was > 24; in data set [4] it was > 151.
For the compound `N/N=C(\N)c1ccc(OCCCCCOc2ccc(/C(N)=N/N)cc2)cc1`, the IC50 in the data set on L6 was found to be 139 µM; in the data set with Plasmodium falciparum, 1.41 µM; with Leishmania donovani, 126 µM; in data set [3], 9.67 µM. In addition, the figures for the selectivity ratio in data set [1], in data set [2] and in data set [4] were 1, 14 and 99, respectively.
In the case of `CC(C)NC(=N)c1cccc(OCCCCCOc2cccc(C(=N)NC(C)C)c2)c1`, the IC50 is > 175 µM in the data set on L6, 0.004 µM in the data set with Plasmodium falciparum, 15.4 µM in the data set with Leishmania donovani and 0.416 µM in data set [3]. Also, the selectivity ratio in data set [1] is > 11; in data set [2], > 421; in data set [4], > 43800.
Turning to `N=C(N)c1ccc(OCCCCOc2ccc(C(=N)N)cc2[N+](=O)[O-])c([N+](=O)[O-])c1`, the IC50 in the data set with L6 was 42.8 µM; in the data set with Plasmodium falciparum, 0.018 µM; in the data set with Leishmania donovani it was 15.1 µM; in data set [3], 0.181 µM. Moreover, the selectivity ratio came to 3 in data set [1], 236 in data set [2] and 2380 in data set [4].
With `CCOC(=O)c1cc(C(=N)N)ccc1OCCCCCOc1ccc(C(=N)N)cc1C(=O)OCC`, the IC50 in the data set on L6 was > 152 µM; in the data set on Plasmodium falciparum it was 0.021 µM; in the data set with Leishmania donovani it was > 50 µM; in data set [3], 12.1 µM. Besides, the figures for the selectivity ratio in data set [2] and in data set [4] were > 13 and > 7240, respectively.
For the compound `CC(C)NC(=N)c1cccc(OCCCCOc2cccc(C(=N)NC(C)C)c2)c1`, the IC50 in the data set with L6 is > 171 µM; in the data set on Plasmodium falciparum, 0.013 µM; in the data set on Leishmania donovani, 19.3 µM; in data set [3], 0.619 µM. Besides, the selectivity ratio in data set [1] was > 9; in data set [2], > 276; in data set [4], > 13200.
Take `N=C(N)c1ccc(OCCCCCOc2ccc(C(=N)N)cc2C(=O)O)c(C(=O)O)c1`: the values for the 50% inhibitory concentration (IC50) (with L6; in the data set on Plasmodium falciparum; in data set [3]) were > 165 µM, 71.8 µM and > 18.3 µM, respectively. In addition, in data set [4], the selectivity ratio was found to be 2.
Regarding `CC(=N)Nc1ccc(OCCCCCOc2ccc(NC(C)=N)cc2)cc1`, the IC50 was > 202 µM in the data set on L6, 0.048 µM in the data set on Plasmodium falciparum, > 100 µM with Leishmania donovani and 3.04 µM in data set [3]. Besides, the figures for the selectivity ratio in data set [2] and in data set [4] were > 66 and > 4210, respectively.
Consider `Fc1cc(OCCCCCOc2ccc(C3=NCCN3)c(F)c2)ccc1C1=NCCN1`, for which the IC50 came out at 23.2 µM in the data set with L6, 0.544 µM with Plasmodium falciparum, 52.6 µM with Leishmania donovani and 4.46 µM in data set [3]. Also, the selectivity ratio came to 0.4 in data set [1], 5 in data set [2] and 43 in data set [4].
Take `Nc1cc(C2=NCCN2)ccc1OCCCOc1ccc(C2=NCCN2)cc1N`: the IC50 was > 167 µM in the data set on L6, 0.07 µM in the data set on Plasmodium falciparum and 0.813 µM in data set [3]. Also, the selectivity ratio is > 205 in data set [2] and > 2390 in data set [4].
Regarding `CN1CCN=C1c1ccc(OCCCCCOc2ccc(C3=NCCN3C)cc2)cc1`, the IC50 in the data set on L6 was > 176 µM; in the data set with Plasmodium falciparum, 1.65 µM; in the data set on Leishmania donovani it was > 100 µM; in data set [3], > 19.6 µM. The selectivity ratio in data set [1] is 2; in data set [4] it was > 107.
For the compound `O=C(O)c1cc(C2=NCCN2)ccc1OCCCCCOc1ccc(C2=NCCN2)cc1C(=O)O`, the IC50 in the data set on L6 is > 151 µM; in the data set on Plasmodium falciparum, > 1.68 µM; in the data set on Leishmania donovani, > 200 µM; in data set [3], > 16.8 µM.
For the compound `c1cc(-c2nnn[nH]2)ccc1OCCCCCOc1ccc(-c2nnn[nH]2)cc1`, the IC50 is > 229 µM in the data set with L6, 8.31 µM with Plasmodium falciparum, > 100 µM in the data set on Leishmania donovani and > 229 µM in data set [3]. The selectivity ratio in data set [1] is 2; in data set [4], > 28.

As a reminder, the IC50 is the concentration needed to halve the response being measured. Read a low IC50 as inhibition by little substance.
